Bioassay records as filed in PubChem.
GASC1_inh: KDM4C (human) demethylase inhibition; Q9H3R0; GST-KDM4C 2-372, H3K9me3 peptide, LANCE TR-FRET; inhibition, % at 12.5 µM; 0.15% of 96,000 active;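 active = mean replicate inhibition above about 25%, with at least 55% of replicates also reaching it, limit read from the data, passing the limit was not always enough; inconclusive = only one of those two conditions met; inactive = neither condition met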
Target sequence (Q9H3R0 2-372 limits assumed): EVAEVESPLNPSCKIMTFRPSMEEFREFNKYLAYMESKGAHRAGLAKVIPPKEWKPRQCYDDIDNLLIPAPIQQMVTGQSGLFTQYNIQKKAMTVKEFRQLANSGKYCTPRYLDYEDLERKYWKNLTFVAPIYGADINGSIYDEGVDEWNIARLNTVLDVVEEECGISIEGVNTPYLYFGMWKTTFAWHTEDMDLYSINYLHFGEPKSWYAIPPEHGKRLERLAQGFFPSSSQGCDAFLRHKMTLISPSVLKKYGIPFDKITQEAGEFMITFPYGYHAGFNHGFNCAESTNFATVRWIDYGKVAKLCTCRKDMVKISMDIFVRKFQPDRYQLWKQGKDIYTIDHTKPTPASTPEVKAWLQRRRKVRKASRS
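reagent = H3K9me3 peptide substrate, Fe(II), 2-oxoglutarate | system = GST-tagged GASC-1 (JMJD2C) catalytic fragment, aa 2-372 | amount = enzyme final amount 10 nM | read-out = Fall in 671/618 emission ratio as inhibition | medium = HEPES buffer, pH 7.5, plus ascorbate | schedule = 30 min reaction, 60 min detection, RT | measured by = LANCE TR-FRET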
T_cruzi_growth-1: inhibitors of T. cruzi proliferation; T. cruzi beta-gal in NIH3T3, GalScreen luminescence, 90 h; inhibition, % at 8.34 µM; AID 624255; 5.9% of 77,000 active;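 active = mean inhibition above about 93%, with at least 55% of replicates each passing it, limit read from the data, passing the limit was not always enough; inconclusive = only one of those two conditions holds; inactive = neither condition holds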
Pf_Dd2_inh: blocks growth of Plasmodium falciparum Dd2 parasites. P. falciparum Dd2 growth, SYBR Green, 72 h; hits give low values. activity change, % at 10 µM. 2.3% of 94,000 active. AID 1159554; in the data active = activity change below about -80%; inconclusive = no clear call, values can overlap the other calls
IDH1_R132H_inh: IDH1 R132H (human) inhibition; IDH1 R132H reductase, diaphorase/resazurin fluorescence, 60 min; inhibition, % at 10 µM; 0.18% of 70,000 active; AID 624101; in the data active = inhibition above about 34%; inconclusive = no clear call, values can overlap the other calls; inactive = below about 11%;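 also: 0% = DMSO and 100% = no enzyme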
T_cruzi_growth-2: blocks T. cruzi growth in NIH3T3 host cells; AID 651739; shares compounds with T_cruzi_growth-1; T. cruzi beta-gal in NIH3T3, GalScreen luminescence, 90 h; 72% of 5,600 active; inhibition, % at 8.35 µM;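 active = mean replicate inhibition above about 95% and at least 55% of replicates individually reaching it, limit read from the data; inconclusive = only one of the two criteria is met; inactive = neither criterion is met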
T_cruzi_growth-3: Trypanosoma cruzi proliferation inhibition; 21% of 5,600 active; shares compounds with T_cruzi_growth-1; T. cruzi beta-gal in NIH3T3, GalScreen luminescence, 90 h; inhibition, % at 2.09 µM; AID 651740;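 active = mean inhibition above about 95%, with at least 55% of replicates also reaching it, limit read from the data; inconclusive = meets just one of the two conditions; inactive = meets neither condition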;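 also: plate controls were neutral control median for no effect and positive control median for full effect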
NIH3T3_tox: NIH/3T3 (mouse) viability loss; shares compounds with T_cruzi_growth-1; NIH/3T3 viability, CellTiter-Glo ATP luminescence, 90 h; cytotoxicity (signal decrease), % at 8.35 µM; 14% of 5,600 active; AID 651742;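 active = mean signal decrease across replicates above about 35% based on untreated-well scatter, with enough replicates individually passing, limit read from the data; inconclusive = no rule stated though some were filed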;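 also: 0% = median of neutral control wells and 100% = median of positive control wells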
3T3_cytotox_2: NIH/3T3 (mouse) viability loss | AID 651744 | shares compounds with T_cruzi_growth-1 | inhibition, % at 24.9 µM | 56% of 5,600 active | NIH/3T3 viability, CellTiter-Glo ATP luminescence, 90 h;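 active = mean loss of cell viability signal at or above a set limit, and enough replicates individually reaching it; inconclusive = meets only the mean limit or only the replicate share; inactive = meets neither condition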;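 also: 0% = median of neutral control wells and 100% = median of positive control wells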
The depositor's hits bear a star; ? = inconclusive; . = no result shown. Hits are enriched below; roughly 5.8% of the tested compounds scored in any of these assays.

SMILES GASC1_inh T_cruzi_growth-1 Pf_Dd2_inh IDH1_R132H_inh T_cruzi_growth-2 T_cruzi_growth-3 NIH3T3_tox 3T3_cytotox_2
C[C@H]1CCCCO[C@H](CN(C)C(=O)c2ccccc2)[C@@H](C)CN([C@@H](C)CO)C(=O)c2cc(NS(=O)(=O)c3ccccc3)ccc2O1 -2 -6 -29 -1 . . . .
CC(C)CC#Cc1ccc([C@@H]2[C@H]3CN(S(=O)(=O)Cc4ccccc4)CCCCN3[C@H]2CO)cc1 5 104* -57 . 99* 105* 24 106*
N#C[C@@H]1[C@@H](c2ccc(-c3cccc(F)c3)cc2)[C@H](CO)N1C(=O)c1cccnc1 -1 51 3 . . . . .
C[C@H](CO)N1C[C@H](C)[C@H](CN(C)Cc2ccc(C(=O)Nc3ccccc3N)cc2)Oc2c(NC(=O)C3CC3)cccc2C1=O 0 98* -16 . 106* 94 1 43*
CO[C@@H]1CN(C)C(=O)c2cc(NC(=O)c3ccccc3F)ccc2OC[C@H](C)N(C(=O)c2ccccc2F)C[C@H]1C 2 26 -34 0 . . . .
O=C(Oc1ccc(N(Cc2ccco2)C2=NS(=O)(=O)c3ccccc32)cc1)c1ccco1 . . . 0 . . . .
C[C@H](CO)N1C[C@H](C)[C@@H](CN(C)C(=O)Nc2ccccc2)OCCCC[C@H](C)Oc2ccc(NS(=O)(=O)c3ccc(F)cc3)cc2C1=O 0 26 -11 0 . . . .
COc1ccc(S(=O)(=O)N2C[C@H](O)COC[C@@H]3O[C@@H](CC(=O)NCc4ccc(Cl)c(Cl)c4)CC[C@H]32)cc1 -1 109* -12 . 101* -36 -2 62*
Cc1noc(C)c1S(=O)(=O)N(C)C[C@H]1OCCCC[C@@H](C)Oc2ccc(NC(=O)Nc3cccc4ccccc34)cc2C(=O)N([C@@H](C)CO)C[C@@H]1C -2 105* ? -2 107* 67 17 16
C[C@H]1CN([C@@H](C)CO)C(=O)c2cccc(NC(=O)Nc3ccccc3)c2O[C@@H]1CN(C)C(=O)Nc1ccc(F)cc1 14 47 -3 -12 . . . .
C[C@@H](O)C#Cc1ccc([C@H]2[C@@H](CO)N3CCCCN(S(=O)(=O)Cc4ccccc4)C[C@H]23)cc1 -1 45 -16 . . . . .
O=C(Nc1ccccc1)N1CCCCN2[C@@H](CO)[C@H](c3ccc(C4=CCCCC4)cc3)[C@@H]2C1 0 ? -43 . 87 91 116* 105*
CCN1[C@H](C(=O)OC)[C@@H](CO)[C@@H]2Cn3c(ccc(C4=CCCCC4)c3=O)[C@@H]21 2 103* -8 . 56 -8 14 13
C[C@@H]1CCCCO[C@@H](CN(C)C)[C@H](C)CN([C@@H](C)CO)C(=O)c2cc(NC(=O)CCC(F)(F)F)ccc2O1 1 65 -6 3 . . . .
COc1ccc(NC(=O)Nc2ccc3c(c2)C(=O)N([C@@H](C)CO)C[C@@H](C)[C@H](CN(C)Cc2ccc(C(F)(F)F)cc2)O3)cc1 -1 111* -11 3 104* -7 ? 97*
CC(C)CC#Cc1ccc([C@H]2[C@H]3CN(C(=O)c4ccc5c(c4)OCO5)CCCCN3[C@H]2CO)cc1 0 113* -35 . 101* 78 14 104*
C[C@H]1CN([C@@H](C)CO)C(=O)c2cccc(NC(=O)c3ccncc3)c2O[C@@H]1CN(C)Cc1ccc(C(=O)Nc2ccccc2N)cc1 0 98* -70 0 108* 101* 6 47*
COc1ccc2c3c([nH]c2c1)[C@@H](CO)N(Cc1ccccc1F)CC31CN(C(=O)C2CCOCC2)C1 . . 32 . . . . .
Cc1ccc(S(=O)(=O)N(C)C[C@@H]2Oc3cc(-c4cccc(F)c4)ccc3S(=O)(=O)N([C@@H](C)CO)C[C@H]2C)cc1 -4 124* -70 -3 102* 107* 48* 55*
C/C=C/c1ccc2c(c1)O[C@H](CN(C)C(=O)c1ccccc1F)[C@H](C)CN([C@@H](C)CO)S2(=O)=O 0 27 4 1 . . . .
CO[C@@H]1CN(C)C(=O)c2ccc(NC(=O)Nc3ccccc3Cl)cc2OC[C@@H](C)N(C(C)=O)C[C@H]1C 0 19 -40 0 . . . .
C[C@@H]1CN([C@@H](C)CO)S(=O)(=O)c2ccc(C#C[C@@H](C)O)cc2O[C@H]1CN(C)C(=O)CC1CC1 . -38 . . . . . .
COc1ccccc1NC(=O)N1CC[C@@H]2[C@H]1c1cc(C#Cc3ccc(F)cc3)ccc1N(C)[C@@H]2CO -1 ? -32 . 99* 111* 2 12
C[C@H]1CN([C@@H](C)CO)C(=O)c2cc(N(C)C)ccc2O[C@@H]1CN(C)S(=O)(=O)c1ccccc1 2 51 -7 -3 . . . .
C/C=C/c1ccc([C@H]2[C@@H](CNC(=O)C3CC3)N(C(=O)NCCC)[C@H]2CO)cc1 -3 97* -11 . 69 44 -21 -21
SMILES GASC1_inh T_cruzi_growth-1 Pf_Dd2_inh IDH1_R132H_inh T_cruzi_growth-2 T_cruzi_growth-3 NIH3T3_tox 3T3_cytotox_2
Cc1ccccc1-c1nnc(SCC(=O)Nc2ccc(F)c(F)c2)n1C . . . 0 . . . .
COCc1cn(CC[C@H]2CC[C@@H](NC(=O)CCN3CCCCC3)[C@H](CO)O2)nn1 3 -55 17 0 . . . .
C[C@H](CO)N1C[C@H](C)[C@H](CN(C)C(=O)Nc2ccc(C(F)(F)F)cc2)Oc2c(NS(=O)(=O)c3ccccc3)cccc2C1=O 2 44 1 -1 . . . .
CCCC#Cc1cnc2c(c1)C(=O)N([C@@H](C)CO)C[C@@H](C)[C@@H](CN(C)C(=O)c1cccc(F)c1)O2 -1 -27 -12 0 . . . .
C[C@@H]1CN([C@@H](C)CO)S(=O)(=O)c2ccc(/C=C/c3ccccc3)cc2O[C@@H]1CN(C)C -1 36 -35 0 . . . .
C[C@H]1CN([C@@H](C)CO)C(=O)c2cc(C3=CCCCC3)cnc2O[C@@H]1CN(C)Cc1cccc(F)c1 0 29 -14 -2 . . . .
COc1ccc2c3c([nH]c2c1)[C@H](CO)N(Cc1nccs1)CC31CN(C(=O)C2CCC2)C1 0 . -18 . . . . .
C[C@H](CO)N1C[C@H](C)[C@@H](CN(C)Cc2ccncc2)Oc2ccc(NC(=O)c3ccncc3)cc2CC1=O -1 10 17 1 . . . .
Cc1noc(C)c1NC(=O)Nc1ccc2c(c1)C(=O)N([C@@H](C)CO)C[C@H](C)[C@@H](CN(C)S(=O)(=O)c1ccc(Cl)cc1)OCCCC[C@@H](C)O2 0 99* -76 . 59 10 -2 4
